Hits are enriched below; roughly 3% of the tested compounds scored in any of these assays.
S1P3 agonist: activates the human S1P3 receptor; Q99500; S1P3 NFAT-BLA reporter cells, agonism, FRET ratio; relative to 1 µM S1P, basal subtracted; activation, % at 4.5 µM; 0.1% of 60,000 active;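 active means activation above the screen-wide mean plus 3 SD, cut at about 4.5% in these data, passing the limit was not always enough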
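Assay system: stable CHO line with human S1P3, Gα16, NFAT-BLA reporter; Detection: FRET β-lactamase substrate fluorescence, excitation 405 nm, 460/535 nm emission ratio, background-subtracted; Read-out: percent activation versus median 1 µM S1P response, basal-subtracted, per plate; Incubation: cells plated overnight, compound 4 h 37 °C, substrate 2 h RT.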
5HT1a antag: antagonists of human 5-HT1a serotonin receptor | inhibition, % at 10 µM | P08908 | 0.68% of 62,000 active | CHO 5-HT1a Ga15 NFAT-bla reporter, antagonist mode;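 active means inhibition above the mean of all tested compounds plus 3 SD, cut at about 43% in these data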;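 further: receptor stimulated by 5-CT agonist at 100 nM near EC80; beta-lactamase reporter measured by ratiometric fluorescence of a cleavable substrate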
HTR1E agonist: agonists of human 5-HT1E serotonin receptor | AID 574 | P28566 | activation, % at 6 µM | CHO 5-HT1E Ga15 NFAT-bla reporter, FRET; 0% DMSO wells, 100% control agonist wells | 0.69% of 65,000 active;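 active means activation above a set limit, the screen-wide mean activation plus 3 SD, cut at about 8.5% in these data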;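 further: 100% = positive control agonist at 1 µM giving full maximal response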
5HT1E antag: 5-HT1E (human) receptor antagonism; CHO 5-HT1E Ga15 NFAT-bla reporter, FRET, antagonist; AID 571; inhibition, % at 6 µM; 0.99% of 65,000 active;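 active means inhibition above a set limit, the mean inhibition across every tested compound plus 3 SD, cut at about 29% in these data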;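 further: signal is the 460 over 535 nm emission ratio of beta-lactamase substrate; 0% = agonist plus DMSO wells and 100% = wells without agonist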
S1P1 ag pot: S1P1 (human) agonism or agonism potentiation; P21453; S1P1 CRE-bla cells, forskolin, beta-lactamase FRET, potentiator mode; S1P1 agonist co-added at EC20, 2 nM; 100% = saturating reference agonist, 0% = basal; activation, % at 9.5 µM; 0.57% of 56,000 active;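 active means activation above a cutoff set at the mean activation of all tested compounds plus 3 SD, cut at about 54% in these data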;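 further: forskolin at 4 µM as EC80 and the EC20 agonist is SEW2871; 100% = SEW2871 at its EC100 plus forskolin at EC80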
Target sequence (P21453 whole entry, looked up): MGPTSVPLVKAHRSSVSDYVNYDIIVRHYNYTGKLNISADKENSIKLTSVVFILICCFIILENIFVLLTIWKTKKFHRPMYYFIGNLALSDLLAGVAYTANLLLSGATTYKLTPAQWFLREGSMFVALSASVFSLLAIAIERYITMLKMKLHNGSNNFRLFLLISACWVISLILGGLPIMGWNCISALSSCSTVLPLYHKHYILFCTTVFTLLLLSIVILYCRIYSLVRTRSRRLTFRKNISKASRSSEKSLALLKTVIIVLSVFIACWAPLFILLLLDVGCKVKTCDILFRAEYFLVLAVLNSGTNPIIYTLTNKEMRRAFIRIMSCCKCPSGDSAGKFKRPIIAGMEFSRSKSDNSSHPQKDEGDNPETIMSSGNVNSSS
5HT1a ag: 5-HT1a (human) receptor agonism. activation, % at 10 µM. P08908. 0.56% of 65,000 active. CHO 5-HT1a Ga15 NFAT-bla reporter, FRET ratio; 0% basal, 100% maximal reference agonist;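 active means activation above the screen-wide mean activation plus 3 SD, cut at about 19% in these data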;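 further: 0% = DMSO wells and 100% = 5-CT at EC100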
The depositor's hits bear a star; x = not tested or not shown.

SMILES | S1P3 agonist | 5HT1a antag | HTR1E agonist | 5HT1E antag | S1P1 ag pot | 5HT1a ag
Cc1ccc(C2CC(=O)NC(SCc3ccccc3)=C2C#N)o1 (stereo not given) | -1 | 2 | 0 | 2 | 7 | 35*
CCN(CC)c1ccc(C2Nc3cccc4cccc(c34)N2)c(O)c1 | -1 | x | -2 | 32* | 2 | -7
Oc1ccc2ccccc2c1CN1CCN(c2ccccc2F)CC1 | 0 | 1 | 14* | -11 | 7 | 3
CCN1CCN(Cc2nc3c(c(=O)n(C)c(=O)n3C)n2C(C)C(C)=O)CC1 (stereo not given) | x | -10 | 0 | 1 | x | 0
C=CCOc1cccc(C2C(C(=O)c3ccco3)=C(O)C(=O)N2CCN(CC)CC)c1 (stereo not given) | 0 | 0 | 0 | -6 | -11 | 20*
COc1ccc(OC)c(NC(=O)CN(c2ccc(C)cc2)S(=O)(=O)c2c(C)noc2C)c1 | 0 | 22 | 2 | 2 | 2 | 3
CCOc1ccc(OCC)c(NC(=O)CCn2cccc2)c1 | -1 | -17 | -1 | -5 | -2 | -3
O=C(O)CCCNS(=O)(=O)c1cccs1 | -1 | 7 | -1 | 11 | -3 | 20*
CCC(C(=O)Nc1cnccn1)c1ccccc1 (stereo not given) | 0 | -3 | 18* | -4 | -2 | -3
CCCCCOC(=O)Cn1c(SCC(=O)Nc2ccccc2)nc2c1c(=O)[nH]c(=O)n2C | 1 | -7 | 9.7* | 2 | -1 | -1
COCC(COCCCNC(=O)Nc1ccc(Br)cc1)OC (stereo not given) | -1 | 3 | 0 | 13 | -7 | -2
CC(=O)Nc1ccccc1OCC(=O)c1cc(C)n(Cc2cccs2)c1C | -2 | 47* | 0 | 5 | 110* | -1
N#CC1=C(SCc2ccccc2)NC(=O)CC1c1ccco1 (stereo not given) | -1 | -5 | 0 | 7 | 4 | -1
CC(=O)N(C)c1ccc(NS(=O)(=O)Cc2ccccc2)cc1 | -1 | -7 | 0 | 1 | 6 | 69*
Cc1c(NC(=O)Cn2cnc3c(=O)n(C)c(=O)n(C)c32)cccc1-c1nc2ccccc2o1 | -1 | 4 | 0 | -6 | x | -2
Cc1ccc2c(c1)NC(=O)C(CC(=O)N(C)Cc1ccccc1)O2 (stereo not given) | -1 | -1 | 1 | -5 | -28 | 1
CCc1c(C)sc(NC(=O)c2cc(-c3ccco3)on2)c1C#N | -1 | 3 | 0 | 1 | 92* | -2
O=S(=O)(c1ccccc1)N1C2CCC1CC(O)(c1cccnc1)C2 (stereo not given) | -2 | 4 | 0 | -8 | 0 | -1
O=c1nc(C(F)(F)F)nc2ccccn12 | -2 | 9 | -1 | -4 | x | 21*
C1=Nc2c(Nc3ccccc3)ncnc2Oc2ccccc21 | 0 | 6 | 2 | -9 | -13 | -1
CC1CCCN(C(=O)C(Cc2ccccc2)n2cccc2)C1 (stereo not given) | 0 | 5 | 0 | -2 | -8 | -2
CCCn1nc(NS(=O)(=O)c2ccccc2)c2cc3ccccc3nc21 | -1 | 0 | 2 | -1 | 19 | 24*
Cc1noc(C)c1S(=O)(=O)NCc1ccc2c(c1)OCO2 | 0 | 3 | 1 | 13 | -6 | 2
COc1ccccc1C1/C(=C(\O)c2c(C)nc3c(C)cccn23)C(=O)C(=O)N1CCCN(C)C (stereo not given) | 0 | 8 | 0 | -4 | -14 | -4
Cc1onc(-c2ccccc2Cl)c1C(=O)N1CCN(c2cccc(Cl)c2)CC1 | -1 | 30 | 1 | 29* | 29 | 1
SMILES | S1P3 agonist | 5HT1a antag | HTR1E agonist | 5HT1E antag | S1P1 ag pot | 5HT1a ag
COc1ccc(N(CC(=O)NCc2cccnc2)S(=O)(=O)c2c(C)nn(C)c2C)cc1 | 0 | -13 | 1 | -6 | 8 | 1
COc1ccc(Nc2nc(N)nc(CSc3n[nH]c(-c4ccccc4)n3)n2)cc1 | 0 | 2 | -1 | 42* | -32 | 0
Cc1nc2nc(-c3cccs3)cn2nc1C | 0 | 12 | 0 | 39* | 29 | -4
COc1ccc(CN2CCC(C(=O)N3CCN(c4ccccc4F)CC3)CC2)cc1OC | -2 | 2 | 0 | -9 | -22 | 0
Cc1nc2sccn2c1-c1csc(NCc2ccccc2)n1 | -1 | 7 | 1 | -27 | 113* | 0
CCOc1cccc(-c2nnc3sc(-c4cc(OC)c(OC)cc4OC)nn23)c1 | -2 | -2 | 2 | -6 | -2 | -5
Nc1nonc1C(=O)NCCNCc1cc(Br)ccc1OCc1ccccc1F | -2 | 52* | 0 | 12 | 78* | -1
O=C(CN1CCN(c2cccc(Cl)c2)CC1)N1CCCC1 | -1 | -9 | 2 | -2 | -14 | -3
O=C(OC1CCOC1=O)c1ccc2ncsc2c1 (stereo not given) | 1 | 1 | 0 | -2 | 1 | -2
COc1cccc(-c2cc(C(F)(F)F)nc(N3CCCCC3)n2)c1 | x | -4 | 0 | -6 | x | 99*
Cc1ccc(O)c(-c2cc(-c3ccccc3C)[nH]n2)c1 | 0 | 44* | 2 | -1 | x | -1
Clc1ccccc1CSc1nnc(-c2ccccn2)n1Cc1ccco1 | x | 32 | -2 | 3 | x | -2
Cc1ccc(N(CC(O)COCc2ccco2)S(=O)(=O)c2ccc(C)cc2)cc1 (stereo not given) | -1 | 4 | -2 | -7 | 12 | -1
C=C(C)n1c(=O)[nH]c2ccccc21 | -2 | -12 | 0 | 1 | -21 | -6
C=CCN1C(=Nc2cccnc2)SCC1(O)c1ccc(C)cc1 (stereo not given) | 0 | 9 | 0 | 11 | 77* | -3
O=C(Nc1c(-c2ccccc2)nc2sccn12)c1ccccc1 | -1 | -4 | 0 | -8 | -32 | 0
Cn1c(Cl)nc2c1c(=O)n(Cc1cccc(Br)c1)c(=O)n2C | -4 | x | -1 | 4 | 20 | 36*
O=C(c1ccco1)N1CCN(c2ncnc3c2cnn3-c2ccccc2)CC1 | -2 | -6 | 1 | 12 | -2 | 2
CC(=O)NCCOc1nc(N(C)C)nc(N2CCOCC2)n1 | 0 | -6 | 0 | 2 | 1 | 26*
Cc1cc(C(=O)N2CCN(C(c3ccccc3)c3ccccc3)CC2)no1 | 5 | -4 | -1 | -2 | 69* | 1
CC1=C(C(=O)OCc2ccc3c(c2)OCO3)C(c2ccc(Cl)cc2)NC(=O)N1 (stereo not given) | -2 | 50* | 0 | 43* | 113* | 0

Assay outcomes deposited in PubChem BioAssay by The Scripps Research Institute Molecular Screening Center.
